Laboratory results reported in ChEMBL document CHEMBL3425450, “Neuroactive Steroids. 1. Positive Allosteric Modulators of the (γ-Aminobutyric Acid)A Receptor: Structure-Activity Relationships of Heterocyclic Substitution at C-21” (J Med Chem, 2015).
Values after ≈ are worked out from the molar mass of the structure shown.

Key:
[1] = Clearance in human liver microsomes at 10 uM after 60 mins by HPLC-MS/MS analysis; type: ADME
[2] = Clearance in rat liver microsomes at 10 uM after 60 mins by HPLC-MS/MS analysis; type: ADME
[3] = Clearance in mouse liver microsomes at 10 uM after 60 mins by HPLC-MS/MS analysis; type: ADME
[4] = Clearance in Sprague-Dawley rat at 5 mg/kg, iv and 20 mg/kg, po by LC-MS/MS analysis; type: ADME, organism-based; settings: in vivo
Outline: (§1)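 Rats were dosed i.v. at 5 mpk and orally at 20 mpk. Clearance and oral bioavailability were calculated from mean plasma concentrations of 2 rats.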

[5] = Oral bioavailability in Sprague-Dawley rat at 20 mg/kg by LC-MS/MS analysis; type: ADME, organism-based; settings: in vivo; outline: as §1
[6] = Ratio of drug level in brain to plasma in Sprague-Dawley rat at 5 mg/kg, iv after 30 mins by LC-MS/MS analysis; type: ADME, organism-based; design: dose 5 mg/kg, route intravenous; settings: read-out: BPR
Outline: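 Brain and plasma were sampled at a single point 30 min after the i.v. 5 mpk dose. The ratio was calculated from mean concentrations of 2 rats.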

[7] = Retention time of the compound by LC-MS analysis; type: physicochemical
Outline: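 Eluents were water and acetonitrile, each with TFA, run as a 5 to 95% acetonitrile gradient over 1.5 min at 1.5 mL/min. Capillary voltage was 3.5 kV and fragmentor voltage 50 V.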

[8] = biological target: GABA-A receptor; agonist GABA site; test: Positive allosteric modulation of recombinant alpha4beta3delta GABAA receptor (unknown origin) expressed in CHO cells assessed as potentiation of GABA-induced channel current treated for 30 s prior to GABA stimulation for 2s by manual patch assay; type: cell-based, Homo sapiens
[9] = biological target: GABA-A receptor; anion channel; test: Displacement of [3H]TBPS from GABAA receptor in Sprague-Dawley rat brain cortical membrane after 90 mins by liquid scintillation spectrometry
[10] = biological target: GABA-A receptor; agonist GABA site; test: Positive allosteric modulation of recombinant alpha1beta2gamma2 GABAA receptor (unknown origin) expressed in LTK cells assessed as potentiation of GABA-induced channel current treated for 30 s prior to GABA stimulation for 2s by Q-patch assay; type: cell-based, Homo sapiens
[11] = biological target: GABA-A receptor; alpha-1/beta-2/gamma-2 (Homo sapiens) (UniProt P14867+P47870+P18507); test: Selectivity ratio of EC50 for recombinant alpha1beta2gamma2 GABAA receptor (unknown origin) expressed in LTK cells to EC50 for recombinant alpha4beta3delta GABAA receptor (unknown origin) expressed in CHO cells; type: cell-based
[12] = Lipophilicity, log D of the compound at 20 uM at pH 7.4 by HPLC-MS/MS analysis; type: physicochemical; settings: buffer
[13] = Aqueous solubility of the compound at pH 7.4 by HPLC-MS/MS analysis; type: physicochemical; settings: buffer

Compound | CLhep predicted at 10 µM [1] [mL/min/kg] | CLhep predicted at 10 µM [2] [mL/min/kg] | CLhep predicted at 10 µM [3] [mL/min/kg] | clearance [4] [mL/min/kg] | bioavailability [5] [%] | Kp at 0.5 h [6] | Retention_time [7] [min] | EC50 [8] [nM] | IC50 [9] [nM] | EC50 [10] [nM] | Ratio EC50 [11] | logD at 20 µM [12] | solubility [13] [µM]
C[C@@]1(O)CC[C@H]2[C@H](CC[C@@H]3[C@@H]2CC[C@]2(C)[C@@H](C(=O)Cn4cc5ccncc5n4)CC[C@@H]32)C1 | 4.5 | 55.7 | 33.8 | 58.3 | 40 | 2.1 | 0.75 | 178 | 16 | > 3000 | > 17 | 4.7 | 1.2 (≈ 0.523 µg/mL)
C[C@@]1(O)CC[C@H]2[C@H](CC[C@@H]3[C@@H]2CC[C@]2(C)[C@@H](C(=O)Cn4cc5ncccc5n4)CC[C@@H]32)C1 | 4.5 | 55.7 | 60 | 73.3 | 1.5 | 1.3 | 0.81 | 343 | 6 | > 3000 | > 8 | 4.7 | 12.4 (≈ 5.4 µg/mL)
